How the values were obtained:
[1] = Compound was tested for its stability in human plasma; assay type: ADME, organism-based
[2] = target: T1, Capsid scaffolding protein (Human cytomegalovirus (strain AD169) (HHV-5) (Human herpesvirus 5), UniProt P16753); test: Inhibition of human cytomegalovirus protease in HCMV pNA assay.; set-up: species or system Human herpesvirus 5 strain AD169
T1 sequence (P16753 whole entry): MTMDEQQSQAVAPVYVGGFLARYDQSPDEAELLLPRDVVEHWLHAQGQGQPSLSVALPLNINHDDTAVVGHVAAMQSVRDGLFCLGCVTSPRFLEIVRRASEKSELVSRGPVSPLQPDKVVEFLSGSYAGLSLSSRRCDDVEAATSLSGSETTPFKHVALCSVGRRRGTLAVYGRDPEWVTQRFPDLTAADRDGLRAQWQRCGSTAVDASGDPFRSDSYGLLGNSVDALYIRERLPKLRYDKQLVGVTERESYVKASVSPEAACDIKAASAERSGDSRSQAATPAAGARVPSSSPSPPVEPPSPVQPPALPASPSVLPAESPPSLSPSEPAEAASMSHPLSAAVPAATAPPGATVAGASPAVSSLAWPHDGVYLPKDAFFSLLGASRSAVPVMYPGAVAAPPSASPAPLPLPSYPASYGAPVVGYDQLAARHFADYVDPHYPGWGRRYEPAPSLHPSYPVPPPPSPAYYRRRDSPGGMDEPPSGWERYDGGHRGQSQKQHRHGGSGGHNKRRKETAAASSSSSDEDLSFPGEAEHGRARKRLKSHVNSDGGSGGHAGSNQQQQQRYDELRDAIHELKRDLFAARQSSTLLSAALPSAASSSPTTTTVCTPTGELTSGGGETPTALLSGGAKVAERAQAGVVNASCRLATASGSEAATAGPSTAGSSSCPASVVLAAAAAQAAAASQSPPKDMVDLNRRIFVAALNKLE

[3] = target: T1, Capsid scaffolding protein; test: Potency against human cytomegalovirus protease in HCMV pNA assay; set-up: species or system Human herpesvirus 5 strain AD169
Vero = test: Growth inhibition of cytomegalovirus in Vero cells; assay type: functional, Human betaherpesvirus 5
Human betaherpesvirus 5 [4] = test: Concentration required to inhibit human cytomegalovirus HCMV-AD169 in ELISA assay
Acetylcholinesterase [5] = target: T2, Acetylcholinesterase (Homo sapiens, UniProt P22303); test: Concentration of compound required to inhibit Acetylcholinesterase
[6] = Concentration of compound required to inhibit elastase
Prothrombin [7] = target: T3, Prothrombin (Homo sapiens, UniProt P00734); test: Concentration of compound required to inhibit thrombin
Human betaherpesvirus 5 [8] = test: Concentration required to inhibit human cytomegalovirus HCMV-AD169 in ELISA assay; remark: listed apart in the source
[9] = Clearance value in dog; assay type: ADME, organism-based, Canis lupus familiaris; settings: in vivo
Procedure, shortened: (§1)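 Dog pharmacokinetics after intravenous administration, with plasma clearance, volume of distribution and half-life derived from plasma drug levels.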

[10] = Clearance value in guinea pig; assay type: ADME, organism-based, Cavia porcellus; settings: in vivo
Procedure, shortened: (§2)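 Guinea-pig pharmacokinetics after intravenous dosing, with plasma clearance, volume of distribution and half-life. Drug levels were also measured in brain and vitreous humor.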

Canis familiaris [11] = species: Canis familiaris; test: AUC 0-inf in dog; assay type: ADME, organism-based, Canis lupus familiaris, Plasma; set-up: time infinity; settings: in vivo
Cavia porcellus [12] = species: Cavia porcellus; test: AUC 0-inf in guinea pig; assay type: ADME, organism-based, Plasma; set-up: time infinity; settings: in vivo
Canis familiaris [13] = species: Canis familiaris; test: AUC 0-t in dog; assay type: ADME, organism-based, Canis lupus familiaris, Plasma; settings: in vivo
Cavia porcellus [14] = species: Cavia porcellus; test: AUC 0-t in guinea pig; assay type: ADME, organism-based, Plasma; settings: in vivo
[15] = C max in dog; assay type: ADME, organism-based, Canis lupus familiaris; settings: in vivo
[16] = C max in guinea pig; assay type: ADME, organism-based, Cavia porcellus; settings: in vivo
[17] = Steady state distribution value in dog; assay type: ADME, organism-based, Canis lupus familiaris; settings: in vivo, read-out: Vdss; procedure, shortened: as §1
[18] = Steady state distribution value in guinea pig; assay type: ADME, organism-based, Cavia porcellus; settings: in vivo, read-out: Vdss; procedure, shortened: as §2
[19] = T 1/2 in dog; assay type: ADME, organism-based, Canis lupus familiaris; settings: in vivo; procedure, shortened: as §1
[20] = T 1/2 in guinea pig; assay type: ADME, organism-based, Cavia porcellus; settings: in vivo; procedure, shortened: as §2
[21] = T max in dog; assay type: ADME, organism-based, Canis lupus familiaris; settings: in vivo
[22] = T max in guinea pig; assay type: ADME, organism-based, Cavia porcellus; settings: in vivo
[23] = Bioavailability in dog; assay type: ADME, organism-based, Canis lupus familiaris; settings: in vivo
Procedure, shortened: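 Oral bioavailability in dog, set against intravenous administration in the same study.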

Acetylcholinesterase [24] = target: T2, Acetylcholinesterase; test: Concentration required to inhibit Acetylcholinesterase
[25] = Concentration required to inhibit elastase
Human betaherpesvirus 5 [26] = test: Concentration required to inhibit human cytomegalovirus HCMV-AD169 in antiviralplaque reduction assay; assay type: functional, organism-based
Prothrombin [27] = target: T3, Prothrombin; test: Concentration required to inhibit thrombin

T2 sequence (P22303 whole entry): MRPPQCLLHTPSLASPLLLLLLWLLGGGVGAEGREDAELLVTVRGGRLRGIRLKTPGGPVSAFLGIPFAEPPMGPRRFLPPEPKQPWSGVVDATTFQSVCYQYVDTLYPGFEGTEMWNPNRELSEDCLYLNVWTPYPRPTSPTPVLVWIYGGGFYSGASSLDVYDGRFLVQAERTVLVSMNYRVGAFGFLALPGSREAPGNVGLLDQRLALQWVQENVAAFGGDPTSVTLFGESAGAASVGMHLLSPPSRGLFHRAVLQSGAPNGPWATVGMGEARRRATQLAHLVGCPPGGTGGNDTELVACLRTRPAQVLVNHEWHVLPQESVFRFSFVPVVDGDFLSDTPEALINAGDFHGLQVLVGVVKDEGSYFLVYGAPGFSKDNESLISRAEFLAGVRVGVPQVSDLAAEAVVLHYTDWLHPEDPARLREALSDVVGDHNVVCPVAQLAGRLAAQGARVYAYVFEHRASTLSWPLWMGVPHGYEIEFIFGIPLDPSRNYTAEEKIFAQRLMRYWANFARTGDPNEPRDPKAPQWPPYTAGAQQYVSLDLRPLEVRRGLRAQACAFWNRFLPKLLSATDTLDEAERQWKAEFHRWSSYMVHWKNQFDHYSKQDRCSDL

Compound	half-life [1] [h]	IC50 [2] [µM]	Ki [3] [µM]	CCID50 (Vero) [µM]	IC50 (Human betaherpesvirus 5 [4]) [µM]	other results
CC(C)c1ccc(NC(=O)N2CCC[C@H]2C(=O)N2CC[C@H]3[C@H]2[C@H](C)C(=O)N3c2nc3ccc(OC(F)(F)F)cc3s2)cc1	11	0.46	0.02	>500	5.3	–
CC(C)c1ccc(NC(=O)N2CCC[C@H]2C(=O)N2CC[C@H]3[C@H]2[C@H](C)C(=O)N3C(=O)[C@@H]2[C@H](C)[C@@H]2C)cc1	6	0.3	0.016	219	–	IC50 (Acetylcholinesterase [5]): > 100 µM; IC50 [6]: > 10 µM; IC50 (Prothrombin [7]): > 200 µM; IC50 (Human betaherpesvirus 5 [8]): 10 µM
CCOC(=O)c1ccc2nc(N3C(=O)[C@@H](C)[C@@H]4[C@@H]3CCN4C(=O)[C@@H]3CCCN3C(=O)Nc3ccc(C(C)C)cc3)sc2c1	9	0.35	0.0074	>500	5.1	–
CC(C)c1ccc(NC(=O)N2CCC[C@H]2C(=O)N2CC[C@H]3[C@H]2[C@H](C)C(=O)N3c2nc3ccc(CO)cc3s2)cc1	> 20	0.31	0.04	125	0.52	–
CC(C)c1ccc(NC(=O)N2CCC[C@H]2C(=O)N2CC[C@H]3[C@H]2[C@H](C)C(=O)N3C(=O)C2CC2)cc1	0.5	0.2	0.002	274	31	–
CC(C)c1ccc(NC(=O)N2CCC[C@H]2C(=O)N2CC[C@H]3[C@H]2[C@H](C)C(=O)N3c2nc3ccccc3s2)cc1	> 24	0.18	0.01	>500	–	clearance [9]: 8 mL/min/kg; clearance [10]: 60 mL/min/kg; AUC 0-infinity (Canis familiaris [11]): 9750 ng/mL/h; AUC 0-infinity (Cavia porcellus [12]): 2230 ng/mL/h; AUC 0-t (Canis familiaris [13]): 9660 ng/mL/h; AUC 0-t (Cavia porcellus [14]): 2210 ng/mL/h; Cmax [15]: 5480 ng/mL; Cmax [16]: 32000 ng/mL; Vd [17]: 0.8 L/kg; Vd [18]: 1.6 L/kg; half-life [19]: 1.5 h; half-life [20]: 1 h; Tmax [21]: 4.8 min; Tmax [22]: 4.8 min; bioavailability [23]: 29%; IC50 (Acetylcholinesterase [24]): > 100 µM; IC50 [25]: > 10 µM; IC50 (Human betaherpesvirus 5 [26]): 5 µM; IC50 (Prothrombin [27]): > 200 µM

Source: ChEMBL document CHEMBL1136799, “Design and synthesis of pyrrolidine-5,5'-trans-lactams (5-oxo-hexahydropyrrolo[3,2-b]pyrroles) as novel mechanism-based inhibitors of human cytomegalovirus protease. 4. Antiviral activity and plasma stability” (J Med Chem, 2003)
